Assay results taken from ChEMBL document CHEMBL4732185, “Synthesis, biological evaluation and structure-activity relationship of novel dichloroacetophenones targeting pyruvate dehydrogenase kinases with potent anticancer activity” (Eur J Med Chem, 2021).
The source made the active and inactive calls. The rule behind the calls is not given here.

Tests used:
[1] = system: MCF7; assay: Antiproliferative activity against human MCF7 cells assessed as growth inhibition at 1 uM after 72 hrs by MTT assay relative to control; assay type: functional; settings: read-out: GI
Method in brief: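 Single-concentration MTT screen on MCF-7 and A549 cells grown in DMEM + 10% FBS. Cells at 3000–6000/well, cultured overnight, then given compound in buffer with 1% DMSO for 72 h. MTT (0.5 mg/mL) added for 4 h, formazan dissolved in DMSO, A570 read. Percent inhibition reported as the average ± S.D. of three independent measurements.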

[2] = system: A549; assay: Antiproliferative activity against human A549 cells assessed as growth inhibition after 72 hrs by MTT assay; assay type: functional, cell-based; settings: Homo sapiens, A549, 72 h; read-out: IC50
Method in brief: (§1)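 MTT viability assay. Cancer lines seeded at 3000–6000 cells/well and L02 at 7000 cells/well, cultured overnight, then exposed to a full dose range for 72 h. MTT (0.5 mg/mL) added for 4 h, supernatant removed, formazan dissolved in DMSO, absorbance read at 570 nm. IC50 taken as the mean of three independent experiments. Cells grown in DMEM + 10% FBS, 37 °C, 5% CO2.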

[3] = system: MCF7; assay: Antiproliferative activity against human MCF7 cells assessed as growth inhibition after 72 hrs by MTT assay; assay type: functional, cell-based; settings: Homo sapiens, MCF7, 72 h; read-out: IC50; method in brief: as §1
[4] = system: HCT-116; assay: Antiproliferative activity against human HCT-116 cells assessed as growth inhibition after 72 hrs by MTT assay; assay type: functional, cell-based; settings: Homo sapiens, HCT-116, 72 h; read-out: IC50; method in brief: as §1
[5] = system: L02; assay: Cytotoxicity against human L02 cells assessed as reduction in cell viability after 72 hrs by MTT assay; assay type: cell-based; settings: Homo sapiens, L02, 72 h; read-out: IC50; method in brief: as §1
[6] = Inhibition of PDK (unknown origin) using RYHGHSMSDP as substrate after 30 mins by Kinase-Glo luminescent assay; parameters: species or system Homo sapiens
[7] = molecular target: [Pyruvate dehydrogenase (acetyl-transferring)] kinase isozyme 3, mitochondrial (Homo sapiens, UniProt Q15120); assay: Binding affinity to PDK3 (unknown origin) by isothermal titration calorimetry
Method in brief: (§2)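 Isothermal titration calorimetry at 25 °C. Compound dissolved in DMSO, diluted to 100 µM in buffer and placed in the titration syringe; 250 µL of PDK protein solution in the reaction cell. Titrant added in 2.5 µL increments per injection.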

[8] = molecular target: [Pyruvate dehydrogenase (acetyl-transferring)] kinase isozyme 4, mitochondrial (Homo sapiens, UniProt Q16654); assay: Binding affinity to PDK4 (unknown origin) by isothermal titration calorimetry; method in brief: as §2
[9] = system: A-375; assay: Induction of apoptosis in human A375 cells assessed as early apoptotic cells at 1 uM after 36 hrs by annexinV-FITC/propidium iodide staining based flow cytometric analysis (reference value: 3.2%); assay type: functional
[10] = system: A-375; assay: Induction of apoptosis in human A375 cells assessed as late apoptotic cells at 2.5 uM after 36 hrs by annexinV-FITC/propidium iodide staining based flow cytometric analysis (reference value: 1.02%); assay type: functional
[11] = system: A-375; assay: Induction of apoptosis in human A375 cells assessed as viable cells at 5 uM after 36 hrs by annexinV-FITC/propidium iodide staining based flow cytometric analysis (reference value: 94.15%); assay type: functional; settings: read-out: Activity
[12] = system: A-375; assay: Induction of apoptosis in human A375 cells assessed as late apoptotic cells at 5 uM after 36 hrs by annexinV-FITC/propidium iodide staining based flow cytometric analysis (reference value: 1.02%); assay type: functional
[13] = system: A-375; assay: Induction of apoptosis in human A375 cells assessed as necrotic cells at 5 uM after 36 hrs by annexinV-FITC/propidium iodide staining based flow cytometric analysis (reference value: 1.63%); assay type: functional
[14] = system: A-375; assay: Induction of apoptosis in human A375 cells assessed as viable cells at 5 uM after 12 hrs by annexinV-FITC/propidium iodide staining based flow cytometric analysis (reference value: 97.94%); assay type: functional; settings: read-out: Activity
[15] = system: A-375; assay: Induction of apoptosis in human A375 cells assessed as late apoptotic cells at 5 uM after 12 hrs by annexinV-FITC/propidium iodide staining based flow cytometric analysis (reference value: 0.63%); assay type: functional
[16] = system: A-375; assay: Induction of apoptosis in human A375 cells assessed as viable cells at 5 uM after 24 hrs by annexinV-FITC/propidium iodide staining based flow cytometric analysis (Rvb= 97.94%); assay type: functional; settings: read-out: Activity
[17] = system: A-375; assay: Induction of apoptosis in human A375 cells assessed as early apoptotic cells at 5 uM after 24 hrs by annexinV-FITC/propidium iodide staining based flow cytometric analysis (reference value: 0.87%); assay type: functional
[18] = system: A-375; assay: Induction of cell cycle arrest in human A375 cells assessed as accumulation at G1 phase at 1 uM after 24 hrs by propidium iodide staining based flow cytometric analysis (reference value: 52.65%); assay type: functional
[19] = system: A-375; assay: Induction of cell cycle arrest in human A375 cells assessed as accumulation at S phase at 1 uM after 24 hrs by propidium iodide staining based flow cytometric analysis (reference value: 37.33%); assay type: functional
[20] = system: A-375; assay: Induction of cell cycle arrest in human A375 cells assessed as accumulation at G2 phase at 2.5 uM after 24 hrs by propidium iodide staining based flow cytometric analysis (reference value: 10.02%); assay type: functional
[21] = system: A-375; assay: Induction of cell cycle arrest in human A375 cells assessed as accumulation at G1 phase at 5 uM after 24 hrs by propidium iodide staining based flow cytometric analysis (reference value: 52.65%); assay type: functional
[22] = system: A-375; assay: Induction of mitochondrial membrane depolarization in human A375 cells at 2 to 10 uM after 4 hrs by JC-1 staining based confocal microscopic analysis; assay type: functional, cell-based; settings: dose 2-10 µM
Method in brief: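 Mitochondrial membrane potential. A375 cells seeded at 4 × 10^4 cells/mL, grown overnight, then treated at 2, 5 or 10 µM at 37 °C for 4 h. Stained with JC-1 in fresh medium for 15 min at 37 °C, washed three times with cool PBS and imaged by laser scanning confocal microscopy (red J-aggregate vs green monomer).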

[23] = system: A-375; assay: Inhibition of PDK in human A375 cells assessed as reduction in phosphorylation of PDC E1alpha at ser293 residues at 2.5 to 5 uM after 24 hrs by Western blot analysis; assay type: cell-based; settings: dose 2.5-5 µM
Method in brief: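 A375 cells in 6-well plates, treated 24 h. Lysed 15 min and spun 12000 rpm at 4 °C for 15 min. Protein equalized by BCA and denatured in SDS buffer at 100 °C for 8 min. Run on SDS-PAGE, transferred to nitrocellulose, blocked in 5% milk 2 h, primary antibody overnight, HRP anti-rabbit IgG 2 h, ECL detection.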

[24] = system: A-375; assay: Inhibition of PDK in human A375 cells assessed as reduction lactate formation at 2.5 to 5 uM after 4 hrs by Nova Bio-profile Flex analyzer; assay type: cell-based; settings: dose 2.5-5 µM
Method in brief: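 A375 cells seeded at 2.5 × 10⁵/well in 24-well plates and cultured overnight. Treated 4 h at 37 °C. Medium collected and centrifuged 4 min at 12000 rpm for lactate determination.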

[25] = system: A-375; assay: Inhibition of PDK in human A375 cells assessed as increase in oxygen consumption rate after 4 hrs by XFe cell Mito stress test assay; assay type: cell-based; settings: dose 2.5-5 µM
Method in brief: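 A375 cells attached, then given an extra 100 µL growth medium and incubated 24 h. Treated 4 h, then rinsed twice with pre-warmed XFe base medium. OCR measured as in a previous report.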

Sequence of [Pyruvate dehydrogenase (acetyl-transferring)] kinase isozyme 3, mitochondrial (Q15120 whole entry): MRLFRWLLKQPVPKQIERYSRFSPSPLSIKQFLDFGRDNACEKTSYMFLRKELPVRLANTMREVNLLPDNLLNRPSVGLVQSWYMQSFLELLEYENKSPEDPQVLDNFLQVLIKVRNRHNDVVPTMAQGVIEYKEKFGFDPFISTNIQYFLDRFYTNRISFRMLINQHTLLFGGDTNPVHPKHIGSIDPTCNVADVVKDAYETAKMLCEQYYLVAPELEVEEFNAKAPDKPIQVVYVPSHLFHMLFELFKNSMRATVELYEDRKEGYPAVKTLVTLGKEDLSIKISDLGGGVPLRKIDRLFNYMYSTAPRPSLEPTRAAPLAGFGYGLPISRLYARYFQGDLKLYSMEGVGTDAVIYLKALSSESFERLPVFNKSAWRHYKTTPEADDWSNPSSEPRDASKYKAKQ
Sequence of [Pyruvate dehydrogenase (acetyl-transferring)] kinase isozyme 4, mitochondrial (Q16654 whole entry): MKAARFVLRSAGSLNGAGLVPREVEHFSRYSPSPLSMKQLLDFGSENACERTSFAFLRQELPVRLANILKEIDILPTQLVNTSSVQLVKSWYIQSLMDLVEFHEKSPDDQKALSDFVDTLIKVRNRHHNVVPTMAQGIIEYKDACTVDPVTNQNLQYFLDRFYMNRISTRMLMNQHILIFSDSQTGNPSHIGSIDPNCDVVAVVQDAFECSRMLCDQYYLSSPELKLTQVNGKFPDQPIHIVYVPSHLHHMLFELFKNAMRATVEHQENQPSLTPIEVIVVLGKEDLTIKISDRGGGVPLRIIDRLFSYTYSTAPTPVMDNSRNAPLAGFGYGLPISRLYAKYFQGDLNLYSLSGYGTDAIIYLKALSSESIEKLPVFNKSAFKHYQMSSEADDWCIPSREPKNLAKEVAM

IC50 [2]: 3.2 µM
IC50 [3]: 2.4 µM
IC50 [4]: 2.1 µM
EC50 [6]: 0.09 µM
Kd [7]: 7.8 µM
Kd [8]: 9.2 µM
SMILES: CC(C)(CO)c1ccc(Nc2ccc(C(=O)C(Cl)Cl)cc2[N+](=O)[O-])cc1
inhibition of growth at 1 µM [1]: 38.9%
IC50 [5]: 14.4 µM
Activity [9]: 6.64%
Activity [10]: 22.3%
viability at 5 µM [11]: 44.5%
Activity [12]: 38.81%
Activity [13]: 4.21%
viability at 5 µM [14]: 82.8%
Activity [15]: 6.88%
viability at 5 µM [16]: 70.9%
Activity [17]: 6.47%
Activity [18]: 55.72%
Activity [19]: 34.63%
Activity [20]: 8.5%
Activity [21]: 66.86%
Activity [22]: Active
inhibition [23]: Active
inhibition [24]: Active
inhibition [25]: Dose-dependent effect
